Experimental data: ChEMBL document CHEMBL2046281, “Pre-steady state kinetic analysis of cyclobutyl derivatives of 2'-deoxyadenosine 5'-triphosphate as inhibitors of HIV-1 reverse transcriptase” (Bioorg Med Chem Lett, 2012)

How the values were obtained:
[1] = biological target: Human immunodeficiency virus type 1 reverse transcriptase (Human immunodeficiency virus 1) (UniProt Q72547); test: Binding affinity to wild type HIV1 reverse transcriptase assessed as compound incorporation in presence of 50 nM primer template and 10 mM MgCl2 by pre-steady state kinetics study
Procedure, shortened: (§1)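 Pre-steady-state single-nucleotide incorporation by HIV-1 RT (wild type or K65R), 250 nM active-site enzyme, elongating a radiolabeled DNA/DNA primer-template (50 nM) that carries the primer binding site and its complementary sequence. Reactions contained 10 mM MgCl2 and varied nucleotide concentrations. kpol and Kd were derived, and incorporation efficiency was reported in s-1 µM-1.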

[2] = biological target: Human immunodeficiency virus type 1 reverse transcriptase (Human immunodeficiency virus 1, UniProt Q72547); test: Binding affinity to wild type HIV1 reverse transcriptase by pre-steady state kinetics study
Procedure, shortened: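 Pre-steady-state single-nucleotide incorporation by wild-type HIV-1 RT (250 nM active sites) into a radiolabeled DNA/DNA primer-template (50 nM) carrying the primer binding site and its complementary sequence. Reactions contained 10 mM MgCl2 and varied nucleotide concentrations. kpol and Kd were taken from the primer elongation data.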

[3] = biological target: Human immunodeficiency virus type 1 reverse transcriptase (Human immunodeficiency virus 1) (UniProt Q72547); test: Inhibition of wild type HIV1 reverse transcriptase assessed as compound incorporation efficiency in presence of 50 nM primer template and 10 mM MgCl2 by pre-steady state kinetics study; procedure, shortened: as §1
[4] = biological target: Human immunodeficiency virus type 1 reverse transcriptase (Human immunodeficiency virus 1) (UniProt Q72547); test: Discrimination index, ratio of incorporation efficiency of dATP to incorporation efficiency of compound for wild type HIV1 reverse transcriptase
[5] = test system: Human immunodeficiency virus type 1 reverse transcriptase (Human immunodeficiency virus 1), Q72547 [K65R]; test: Inhibition of HIV1 reverse transcriptase K65R mutant assessed as compound incorporation efficiency in presence of 50 nM primer template and 10 mM MgCl2 by pre-steady state kinetics study; procedure, shortened: as §1
[6] = biological target: Human immunodeficiency virus type 1 reverse transcriptase (Human immunodeficiency virus 1, UniProt Q72547, K65R); test: Binding affinity to HIV1 reverse transcriptase K65R mutant by pre-steady state kinetics study; procedure, shortened: as §1
[7] = test system: Human immunodeficiency virus type 1 reverse transcriptase (Human immunodeficiency virus 1), Q72547 [K65R]; test: Binding affinity to HIV1 reverse transcriptase K65R mutant assessed as compound incorporation in presence of 50 nM primer template and 10 mM MgCl2 by pre-steady state kinetics study; procedure, shortened: as §1
[8] = test system: Human immunodeficiency virus type 1 reverse transcriptase (Human immunodeficiency virus 1), Q72547 [K65R]; test: Discrimination index, ratio of incorporation efficiency of dATP to incorporation efficiency of compound for wild type HIV1 reverse transcriptase K65R mutant

Row | Ratio [4] | SMILES | K [1] [s⁻¹] | Kd [2] [µM] | Activity [3] [s⁻¹ µM⁻¹] | Activity [5] [s⁻¹ µM⁻¹] | Kd [6] [µM] | K [7] [s⁻¹] | Ratio [8]
1 | 386 | NC1=Nc2ncnc3c2c(cn3[C@H]2C[C@@H](COP(=O)(O)OP(=O)(O)OP(=O)(O)O)C2)C=C1 | 0.16 | 22.4 | 0.007 | – | – | – | –
2 | 245 | Nc1ncnc2c1ncn2[C@H]1C[C@@H](COP(=O)(O)OP(=O)(O)OP(=O)(O)O)C1 | 0.23 | 20.4 | 0.011 | – | – | – | –

Continued, compound first:

Row | SMILES | Ratio [4] | K [1] [s⁻¹] | Kd [2] [µM] | Activity [3] [s⁻¹ µM⁻¹] | Activity [5] [s⁻¹ µM⁻¹] | Kd [6] [µM] | K [7] [s⁻¹] | Ratio [8]
3 | Nc1ncnc2c1ncn2[C@@H]1C[C@H](COP(=O)(O)OP(=O)(O)OP(=O)(O)O)[C@H]1F | 519 | 0.13 | 25.5 | 0.0052 | – | – | – | –
4 | Nc1ncnc2c1ncn2[C@H]1C[C@H](O)[C@@H](COP(=O)(O)OP(=O)(O)OP(=O)(O)O)O1 | – | 12.3 | 4.6 | 2.7 | 0.61 | 6.6 | 4 | –
5 | C[C@H](Cn1cnc2c(N)ncnc21)OCP(=O)(O)OP(=O)(O)OP(=O)(O)O | 56 | 0.79 | 16.5 | 0.048 | 0.005 | 29.1 | 0.15 | 122
6 | Nc1ncnc2c1ncn2[C@H]1C[C@@H](OCP(=O)(O)OP(=O)(O)OP(=O)(O)O)C1 | 13 | 1.3 | 6.5 | 0.21 | 0.015 | 4.7 | 0.07 | 41
